We go through 7 molecules from publication PMC4245983 (Biochemistry, 2014).

“Also recorded” adds a separate entry of the source.

For series [1], the system named is HscA. As to the kind of experiment: Steady-state ATPase assay of HscA variants. The note with it: for fold increase in ATPase activity vs HscA386 / fold increase in ATPase activity vs WT HscA: 1 μM HscA, 1 mM ATP, HMKD pH 7.3, 25 °C; for fold increase in ATPase activity vs HscA386: relative to HscA386; for fold increase in ATPase activity vs WT HscA: relative to WT HscA. Type of series: biochemical, Escherichia coli. The procedure, abridged: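 Steady-state hydrolysis at 25 °C in HMKD (50 mM HEPES pH 7.3, 150 mM KCl, 10 mM MgCl2, 1 mM DTT) with 1 μM HscA variant and 1 mM ATP. Pi release was followed continuously by EnzChek enzyme-coupled assay at 360 nm and converted via a Pi standard curve to min–1. Three or more replicates. Linker peptide was dissolved in HMKD with 10% DMSO and added at 5–500 μM final.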

For series [2], the system named is HscA. Description: ATPase activity as a function of ATP concentration. Type of series: biochemical, Escherichia coli. The note with it: for Vmax from Michaelis-Menten fit: 2–1000 μM ATP, 1 μM HscA, HMKD pH 7.3, 25 °C, n = 3; for apparent ATP binding affinity, comparison of HscA386 and HscA395: from Km comparison. The method in brief: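 NBD constructs (stop codons at residue 387 or 396; DEAE then Superdex 75 purification) were used at 1 μM in HMKD (50 mM HEPES pH 7.3, 150 mM KCl, 10 mM MgCl2, 1 mM DTT), 25 °C. ATP was 2, 4, 10, 40, 100 and 1000 μM. Pi release was monitored continuously by EnzChek coupled assay at 360 nm against a Pi standard curve. Means of three replicates were fit by nonlinear Michaelis–Menten regression for Km and Vmax.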

The subject of another series is HscA386(T212V). Description: 2D 1H-15N TROSY-HSQC nucleotide binding to HscA386. The note with it: TED buffer lacking Mg2+, pH 7.5, 10 mM ATP. Set-up: species or system Escherichia coli. The method in brief:
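0.3 mM [U-15N]-labelled NBD construct (expressed in Rosetta Blue DE3 in M9 medium with 1 g/L 15NH4Cl, 0.4 mM IPTG, 4 h). Solvent was TED buffer with 7% D2O and 0.02% sodium azide. 2D 1H–15N TROSY-HSQC spectra were taken without nucleotide and with 10 mM ATP at 25 °C, 800 MHz, and compared.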

The nature of series [3]: Solubility of linker peptide. The note with it: TED buffer pH 7.5 without DMSO, upper limit concentration of 3 mM. Type of series: physicochemical.
For series [4], the system named is HscA386. Description: 2D 1H-15N TROSY-HSQC linker peptide binding to HscA386. The note with it: 0.2 mM [U-15N]HscA386, 3 mM linker peptide (15-fold molar excess), TED buffer, 900 MHz. Set-up: species or system Escherichia coli.
The test system of series [5] is HscA386. As to the kind of experiment: Steady-state ATPase assay of HscA386. The class given is biochemical, Escherichia coli. The note with it: for effect on ATPase activity of HscA386 by linker peptide: 5–500 μM linker peptide, 1 μM HscA386, HMKD with 10% DMSO; for effect on ATPase activity of HscA386: 50:1 molar ratio (50 μM HscB or IscU), 25 °C, n = 3.
The next series concerns IscU. The note with it: cited from earlier work.
Series [6] relates to WT HscA. As to the kind of experiment: Steady-state ATPase assay of WT HscA with HscB or IscU. The class given is biochemical, Escherichia coli. The note with it: for effect on ATPase activity of WT HscA: 50-fold molar excess of HscB or IscU, 25 °C, n = 3. The procedure, abridged: (§1)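 HscB or IscU (50-fold molar excess, 50 μM) was added to 1 μM HscA variant (full-length WT or NBD construct). Reactions used HMKD buffer pH 7.3 with 1 mM ATP at 25 °C. Phosphate release was monitored continuously by EnzChek coupled assay at 360 nm, calibrated with a Pi standard curve. Three or more replicates.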

A further series concerns HscA389. Description: Steady-state ATPase assay of HscA389 with HscB or IscU. The class given is biochemical, Escherichia coli. The note with it: 50:1 molar ratio (50 μM HscB or IscU), 25 °C, n = 3. The procedure, abridged: as §1
Series [7] relates to WT HscA. The note with it: J-domain interactions; cited from earlier work.
The test system of another series is HscA395. As to the kind of experiment: Steady-state ATPase assay of HscA395 with HscB or IscU. The class given is biochemical, Escherichia coli. The note with it: 50:1 molar ratio (50 μM HscB or IscU), 25 °C, n = 3. The method in brief: as §1
Series [8] can be described thus: Differential scanning fluorimetry. The class given is physicochemical. The note with it: relative to HscA386. The procedure, abridged:
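2 μM protein in 5 mM HEPES pH 7.3, 10 mM MgCl2, 10 mM KCl with 10 μM SYPRO orange, in triplicate. Heated 15–99 °C in a real-time PCR instrument; excitation 492 nm, emission 610 nm. Tm was taken where the first derivative of fluorescence reached its minimum.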

With “HscA389: NBD of HscA containing a short (three-amino acid) linker peptide, LLL motif”, in the series with HscA [1], the “fold increase in ATPase activity vs HscA386” value is 7 fold and the “fold increase in ATPase activity vs WT HscA” value was 9 fold.

Consider “HscA386: isolated nucleotide-binding domain (NBD) of HscA”, for which, in the series with HscA [2], the “Vmax from Michaelis-Menten fit” value turned out to be 0.039 ± 0.001 min^–1; the “apparent ATP binding affinity, comparison of HscA386 and HscA395” value is recorded as “equivalent; also recorded: identical within experimental error”.

Take `Nc1ncnc2c1ncn2[C@@H]1O[C@H](COP(=O)(O)OP(=O)(O)OP(=O)(O)O)[C@@H](O)[C@H]1O` [ATP]: the “ATP binding in the absence of Mg2+ (TROSY-HSQC)” value in the series on HscA386(T212V) was “nearly superimposable”.

With LLLDVIPLS [linker peptide], the “solubility of linker peptide in TED buffer” value in [3] is reported as “partially dissolved”. Moreover, the “binding of linker peptide to HscA386 (chemical shift perturbation)” value with HscA386 [4] was “widespread chemical shift perturbations, including distinct broadening of some signals; also recorded: relatively weaker binding interactions; also recorded: weakly binding”; in the series with HscA386 [4] (listed as synthetic peptide) it was “widespread NMR chemical shift perturbations indicative of a binding interaction”. The figures for the “effect on ATPase activity of HscA386 by linker peptide” value in the series on HscA386 [5] and with HscA386 [5] (listed as synthetic peptide) were “A concentration dependence was observed” and “stimulated its ATPase activity”, respectively.

For the molecule HscB: Hsp40-type cochaperone of HscA, in the series with IscU, the “preferential binding to conformational state of IscU” value is reported as “binds preferentially to the S-state”. Further, the “fold increase in ATPase activity of WT HscA” value in the series on WT HscA [6] (1 μM WT HscA with 50 μM HscB) was 8 factor. Besides, the “effect on ATPase activity of WT HscA” value in the series with WT HscA [6] is “enhanced”. Further, the “effect on ATPase activity of HscA389” value in the series on HscA389 is “not affected; also recorded: did not elicit any stimulation of ATPase activity”. In addition, the “HscB-mediated activation of full-length HscA ATPase activity” value in the series with WT HscA [7] is on record as “sensitive to HscB-mediated activation of ATPase activity”. Moreover, the “effect on ATPase activity of HscA395” value in the series on HscA395 is given as “not affected; also recorded: did not elicit any stimulation of ATPase activity; also recorded: neither the isolated NBD (HscA386) nor the NBD with a full interdomain liker (HscA395) was receptive to ATPase stimulation”. Also, in the series on HscA386 [5], the “effect on ATPase activity of HscA386” value is reported as “not affected; also recorded: did not elicit any stimulation of ATPase activity; also recorded: neither the isolated NBD (HscA386) nor the NBD with a full interdomain liker (HscA395) was receptive to ATPase stimulation”.

“IscU: scaffold protein, substrate of HscA”: the “effect on ATPase activity of WT HscA” value with WT HscA [6] is “enhanced”. In addition, the “effect on ATPase activity of HscA389” value in the series with HscA389 is “no effect on the ATPase activities of any of the NBD variants; also recorded: not affected”. In the series with HscA395, the “effect on ATPase activity of HscA395” value is on record as “no effect on the ATPase activities of any of the NBD variants; also recorded: not affected”. The “effect on ATPase activity of HscA386” value in the series with HscA386 [5] is reported as “no effect on the ATPase activities of any of the NBD variants; also recorded: not affected”.

As for “HscA395: NBD of HscA containing the full-length (nine-amino acid) linker peptide”, in the series on HscA [1], the “fold increase in ATPase activity vs HscA386” value came out at 13 fold and the “fold increase in ATPase activity vs WT HscA” value turned out to be 17 fold. Also, the “fold faster ATP hydrolysis than HscA386 in the presence of linker peptide” value in the series with HscA [1] (relative to HscA386 + 500 μM linker peptide) turned out to be 3 fold. For the same molecule, the “basal thermostability vs HscA386” value in series [8] is reported as “higher than those of HscA386; also recorded: increases basal thermostability in comparison to that of HscA386”. In addition, in the series with HscA [2], the “Vmax from Michaelis-Menten fit” value was determined as 0.446 ± 0.016 min^–1; the “apparent ATP binding affinity, comparison of HscA386 and HscA395” value is “equivalent; also recorded: identical within experimental error”.
